The source made the active and inactive calls. The calls are words filed in the database; no cut-off is given here.
Tests used:
[1] = system: Mus musculus; test: Anticonvulsant activity in CF-1 mouse model of maximal electroshock-induced seizure assessed as suppression of tonic hind limb extension at 30 mg/kg, ip measured at 0.5 hrs post dose; type: functional, organism-based
Procedure, shortened: (§1)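 Mice dosed i.p. and given maximal electroshock at 50 mA. Read-out is protection, reported as number protected / number tested at 0.25, 0.5, 1 and 4 h after dosing.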

[2] = system: Mus musculus; test: Anticonvulsant activity in CF-1 mouse model of maximal electroshock-induced seizure assessed as suppression of tonic hind limb extension at 100 mg/kg, ip measured at 0.5 hrs post dose; type: functional, organism-based; procedure, shortened: as §1
[3] = system: Mus musculus; test: Anticonvulsant activity in CF-1 mouse model of maximal electroshock-induced seizure assessed as suppression of tonic hind limb extension at 300 mg/kg, ip measured at 0.5 hrs post dose; type: functional, organism-based; procedure, shortened: as §1
[4] = system: Mus musculus; test: Anticonvulsant activity in CF-1 mouse model of maximal electroshock-induced seizure assessed as suppression of tonic hind limb extension at 30 mg/kg, ip measured at 4 hrs post dose; type: functional, organism-based; procedure, shortened: as §1
[5] = system: Mus musculus; test: Anticonvulsant activity in CF-1 mouse model of maximal electroshock-induced seizure assessed as suppression of tonic hind limb extension at 100 mg/kg, ip measured at 4 hrs post dose; type: functional, organism-based; procedure, shortened: as §1
[6] = system: Mus musculus; test: Anticonvulsant activity in CF-1 mouse model of maximal electroshock-induced seizure assessed as suppression of tonic hind limb extension at 300 mg/kg, ip measured at 4 hrs post dose; type: functional, organism-based; procedure, shortened: as §1
[7] = system: Mus musculus; test: Anticonvulsant activity in CF-1 mouse model of subcutaneous pentylenetetrazole-induced seizure assessed as reduction in convulsions at 30 mg/kg, ip measured at 0.5 hrs post dose; type: functional, organism-based
Procedure, shortened: (§2)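 Mice dosed i.p., then given pentylenetetrazole 85 mg/kg in 0.9% NaCl s.c. into the posterior midline of the neck. Seizures watched for at least 30 min. Scored as protected / tested at 0.5 and 4 h.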

[8] = system: Mus musculus; test: Anticonvulsant activity in CF-1 mouse model of subcutaneous pentylenetetrazole-induced seizure assessed as reduction in convulsions at 100 mg/kg, ip measured at 0.5 hrs post dose; type: functional, organism-based; procedure, shortened: as §2
[9] = system: Mus musculus; test: Anticonvulsant activity in CF-1 mouse model of subcutaneous pentylenetetrazole-induced seizure assessed as reduction in convulsions at 300 mg/kg, ip measured at 0.5 hrs post dose; type: functional, organism-based; procedure, shortened: as §2
[10] = system: Mus musculus; test: Anticonvulsant activity in CF-1 mouse model of subcutaneous pentylenetetrazole-induced seizure assessed as reduction in convulsions at 30 mg/kg, ip measured at 4 hrs post dose; type: functional, organism-based; procedure, shortened: as §2
[11] = system: Mus musculus; test: Anticonvulsant activity in CF-1 mouse model of subcutaneous pentylenetetrazole-induced seizure assessed as reduction in convulsions at 100 mg/kg, ip measured at 4 hrs post dose; type: functional, organism-based; procedure, shortened: as §2
[12] = system: Mus musculus; test: Anticonvulsant activity in CF-1 mouse model of subcutaneous pentylenetetrazole-induced seizure assessed as reduction in convulsions at 300 mg/kg, ip measured at 4 hrs post dose; type: functional, organism-based; procedure, shortened: as §2
[13] = Neurotoxicity in CF-1 mouse at 30 mg/kg, ip measured after 0.5 hrs by rotarod test; type: toxicity, organism-based; details: in vivo
Procedure, shortened: (§3)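 Mice dosed i.p. were placed on a 1 in. knurled rod turning at 6 rpm. Toxicity was scored as failure to keep balance for at least 1 min, i.e. falling off three or more times. Results are reported as animals showing toxicity / animals tested at each time point.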

[14] = Neurotoxicity in CF-1 mouse at 300 mg/kg, ip measured after 0.5 hrs by rotarod test; type: toxicity, organism-based; details: in vivo; procedure, shortened: as §3
[15] = Neurotoxicity in CF-1 mouse at 30 mg/kg, ip measured after 4 hrs by rotarod test; type: toxicity, organism-based; details: in vivo; procedure, shortened: as §3
[16] = Neurotoxicity in CF-1 mouse at 100 mg/kg, ip measured after 4 hrs by rotarod test; type: toxicity, organism-based; details: in vivo; procedure, shortened: as §3
[17] = Neurotoxicity in CF-1 mouse at 300 mg/kg, ip measured after 4 hrs by rotarod test; type: toxicity, organism-based; details: in vivo; procedure, shortened: as §3
[18] = Mutagenicity in Salmonella typhimurium TA100 assessed as mutagenicity index at 50 to 500 ug/plate preincubated for 30 mins followed by top agar addition and measured after 48 hrs in presence of liver S9 fraction by Ames test; type: toxicity, subcellular; details: salmonella enterica subsp. enterica serovar typhimurium, s9, 48 h
Procedure, shortened: (§4)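 Ames plate incorporation in S. typhimurium TA100 or TA1535, with or without S9. Overnight culture, compound in DMSO (50–500 µg per plate) and buffer or S9 mix preincubated 30 min at 37 °C, then top agar on glucose minimal agar. Incubated 48 h at 37 °C, revertants counted in triplicate. Vehicle negative control; NaN3 (−S9) and 2AA (+S9) positive controls. MI = revertants with compound / negative-control revertants; MI ≥ 2 with dose-response counts as positive.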

[19] = Mutagenicity in Salmonella typhimurium TA100 assessed as mutagenicity index at 50 to 500 ug/plate preincubated for 30 mins followed by top agar addition and measured after 48 hrs in absence of liver S9 fraction by Ames test; type: toxicity; details: salmonella enterica subsp. enterica serovar typhimurium, s9, 48 h; procedure, shortened: as §4
[20] = Mutagenicity in Salmonella typhimurium TA1535 assessed as mutagenicity index at 50 to 500 ug/plate preincubated for 30 mins followed by top agar addition and measured after 48 hrs in presence of liver S9 fraction by Ames test; type: toxicity, subcellular; details: salmonella enterica subsp. enterica serovar typhimurium, s9, 48 h; procedure, shortened: as §4
[21] = Mutagenicity in Salmonella typhimurium TA1535 assessed as mutagenicity index at 50 to 500 ug/plate preincubated for 30 mins followed by top agar addition and measured after 48 hrs in absence of liver S9 fraction by Ames test; type: toxicity; details: salmonella enterica subsp. enterica serovar typhimurium, s9, 48 h; procedure, shortened: as §4
[22] = system: Salmonella typhimurium; test: Antimutagenic activity against Salmonella typhimurium TA100 assessed as inhibition of NaN3-induced mutation at 500 ug/plate preincubated for 30 mins followed by top agar addition and measured after 48 hrs in presence of liver S9 fraction by Ames test relative to control; type: organism-based; details: salmonella enterica subsp. enterica serovar typhimurium, s9, 48 h
[23] = system: Salmonella typhimurium; test: Antimutagenic activity against Salmonella typhimurium TA100 assessed as inhibition of NaN3-induced mutation at 250 ug/plate preincubated for 30 mins followed by top agar addition and measured after 48 hrs in presence of liver S9 fraction by Ames test relative to control; type: organism-based; details: salmonella enterica subsp. enterica serovar typhimurium, s9, 48 h
[24] = system: Salmonella typhimurium; test: Antimutagenic activity against Salmonella typhimurium TA100 assessed as inhibition of NaN3-induced mutation at 100 ug/plate preincubated for 30 mins followed by top agar addition and measured after 48 hrs in presence of liver S9 fraction by Ames test relative to control; type: organism-based; details: salmonella enterica subsp. enterica serovar typhimurium, s9, 48 h
[25] = system: Salmonella typhimurium; test: Antimutagenic activity against Salmonella typhimurium TA100 assessed as inhibition of NaN3-induced mutation at 50 ug/plate preincubated for 30 mins followed by top agar addition and measured after 48 hrs in presence of liver S9 fraction by Ames test relative to control; type: organism-based; details: salmonella enterica subsp. enterica serovar typhimurium, s9, 48 h
[26] = system: Salmonella typhimurium; test: Antimutagenic activity against Salmonella typhimurium TA1535 assessed as inhibition of NaN3-induced mutation at 500 ug/plate preincubated for 30 mins followed by top agar addition and measured after 48 hrs in presence of liver S9 fraction by Ames test relative to control; type: organism-based; details: salmonella enterica subsp. enterica serovar typhimurium, s9, 48 h
[27] = system: Salmonella typhimurium; test: Antimutagenic activity against Salmonella typhimurium TA1535 assessed as inhibition of NaN3-induced mutation at 250 ug/plate preincubated for 30 mins followed by top agar addition and measured after 48 hrs in presence of liver S9 fraction by Ames test relative to control; type: organism-based; details: salmonella enterica subsp. enterica serovar typhimurium, s9, 48 h
[28] = system: Salmonella typhimurium; test: Antimutagenic activity against Salmonella typhimurium TA1535 assessed as inhibition of NaN3-induced mutation at 100 ug/plate preincubated for 30 mins followed by top agar addition and measured after 48 hrs in presence of liver S9 fraction by Ames test relative to control; type: organism-based; details: salmonella enterica subsp. enterica serovar typhimurium, s9, 48 h
[29] = system: Salmonella typhimurium; test: Antimutagenic activity against Salmonella typhimurium TA1535 assessed as inhibition of NaN3-induced mutation at 50 ug/plate preincubated for 30 mins followed by top agar addition and measured after 48 hrs in presence of liver S9 fraction by Ames test relative to control; type: organism-based; details: salmonella enterica subsp. enterica serovar typhimurium, s9, 48 h
[30] = Neurotoxicity in Sprague-Dawley rat at 30 mg/kg, po measured after 4 hrs by rotarod test; type: toxicity, organism-based; details: in vivo
Procedure, shortened: (§5)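 Rat neurotoxicity after i.p. or p.o. dosing was scored as animals impaired / animals tested at each time point. For p.o. dosing, TD50 was obtained by probit analysis.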

[31] = Neurotoxicity in Sprague-Dawley rat at 30 mg/kg, po measured after 2 hrs by rotarod test; type: toxicity, organism-based; details: in vivo; procedure, shortened: as §5
[32] = system: Mus musculus; test: Anticonvulsant activity in CF-1 mouse model of maximal electroshock-induced seizure assessed as suppression of tonic hind limb extension at 100 mg/kg, ip measured at 1 hr post dose; type: functional, organism-based; procedure, shortened: as §1
[33] = Neurotoxicity in CF-1 mouse at 100 mg/kg, ip measured after 1 hr by rotarod test; type: toxicity, organism-based; details: in vivo; procedure, shortened: as §3
[34] = system: Rattus norvegicus; test: Anticonvulsant activity in Sprague-Dawley rat model of maximal electroshock-induced seizure assessed as suppression of tonic hind limb extension at 30 mg/kg, po measured at 1 hr post dose; type: functional, organism-based
Procedure, shortened: (§6)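 Rats given 30 mg/kg p.o. and tested by maximal electroshock at 150 mA. Scored as number protected / number tested (4 per group) at 0.25, 0.5, 1, 2 and 4 h after dosing.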

[35] = system: Rattus norvegicus; test: Anticonvulsant activity in Sprague-Dawley rat model of maximal electroshock-induced seizure assessed as suppression of tonic hind limb extension at 30 mg/kg, po measured at 2 hrs post dose; type: functional, organism-based; procedure, shortened: as §6
[36] = Neurotoxicity in Sprague-Dawley rat at 30 mg/kg, po measured after 0.25 hrs by rotarod test; type: toxicity, organism-based; details: in vivo; procedure, shortened: as §5
[37] = Neurotoxicity in Sprague-Dawley rat at 30 mg/kg, po measured after 0.5 hrs by rotarod test; type: toxicity, organism-based; details: in vivo; procedure, shortened: as §5
[38] = Neurotoxicity in Sprague-Dawley rat at 30 mg/kg, po measured after 1 hr by rotarod test; type: toxicity, organism-based; details: in vivo; procedure, shortened: as §5
[39] = system: Rattus norvegicus; test: Anticonvulsant activity in Sprague-Dawley rat model of maximal electroshock-induced seizure assessed as suppression of tonic hind limb extension at 30 mg/kg, po measured at 4 hrs post dose; type: functional, organism-based; procedure, shortened: as §6
[40] = Neurotoxicity in CF-1 mouse at 100 mg/kg, ip measured after 0.5 hrs by rotarod test; type: toxicity, organism-based; details: in vivo; procedure, shortened: as §3

Row | Compound | Activity [1] | Activity [2] | Activity [3] | Activity [4] | Activity [5] | Activity [6] | Activity [7] | Activity [8] | Activity [9] | Activity [10] | Activity [11] | Activity [12] | Activity [13] | Activity [14] | Activity [15] | Activity [16] | Activity [17] | Activity index [18] | Activity index [19] | Activity index [20] | also measured
1 | Cc1cccc(C)c1OCC(=O)NCC(O)c1ccccc1 (stereo not given) | inactive | inactive | inactive | inactive | inactive | inactive | inactive | inactive | inactive | inactive | inactive | inactive | Non-Toxic | Non-Toxic | Non-Toxic | Non-Toxic | Non-Toxic | 0.7 to 1.7 | 0.7 to 1.7 | 0.7 to 1.7 | Activity index [21]: 0.7 to 1.7; inhibition (INH) [22]: 41%; inhibition (INH) [23]: 51%; inhibition (INH) [24]: 45%; inhibition (INH) [25]: 17%; inhibition (INH) [26]: 13%; inhibition (INH) [27]: 35%; inhibition (INH) [28]: 45%; inhibition (INH) [29]: 58%
2 | Cc1cccc(C)c1OCC(=O)NC(C)CO (stereo not given) | inactive | inactive | Active | inactive | inactive | inactive | inactive | inactive | inactive | inactive | inactive | inactive | Non-Toxic | Toxic | Non-Toxic | – | Non-Toxic | – | – | – | Activity [30]: Non-Toxic; Activity [31]: Non-Toxic; Activity [32]: inactive; Activity [33]: Non-Toxic; Activity [34]: inactive; Activity [35]: inactive; Activity [36]: Non-Toxic; Activity [37]: Non-Toxic; Activity [38]: Non-Toxic
3 | CNC(=O)C(C)NC(=O)COc1c(C)cccc1C (stereo not given) | inactive | – | Active | inactive | inactive | inactive | inactive | inactive | inactive | inactive | inactive | inactive | Non-Toxic | Toxic | Non-Toxic | Non-Toxic | Non-Toxic | – | – | – | Activity [30]: Non-Toxic; Activity [31]: Non-Toxic; Activity [34]: inactive; Activity [35]: inactive; Activity [39]: inactive; Activity [36]: Non-Toxic; Activity [37]: Non-Toxic; Activity [38]: Non-Toxic
4 | CC[C@@H](CO)NC(=O)COc1c(C)cccc1C | inactive | inactive | Active | inactive | inactive | inactive | inactive | inactive | inactive | inactive | inactive | inactive | Non-Toxic | Toxic | Non-Toxic | Non-Toxic | Non-Toxic | 0.7 to 1.7 | 0.7 to 1.7 | 0.7 to 1.7 | Activity [32]: inactive; Activity [40]: Non-Toxic; Activity [33]: Non-Toxic; Activity index [21]: 0.7 to 1.7; inhibition (INH) [22]: 43%; inhibition (INH) [23]: 28%; inhibition (INH) [24]: 34%; inhibition (INH) [25]: 26%; inhibition (INH) [26]: 24%; inhibition (INH) [27]: 19%; inhibition (INH) [28]: 22%; inhibition (INH) [29]: 12%
